Laboratory results as given in ChEMBL document CHEMBL4342526, “Exploration of the Structural Space in 4(3H)-Quinazolinone Antibacterials” (J Med Chem, 2020).
Converted amounts (≈) assume the structure as drawn.

Legend:
[1] = Solubility of the compound in water; assay type: physicochemical; details: buffer
[2] = Selectivity index, ratio of IC50 for human HeLa cells to MIC for clindamycin/erythromycin/spectinomycin-resistant mec-positive Staphylococcus aureus NRS70; assay type: toxicity
How it was run: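 HeLa cytotoxicity by XTT assay in triplicate, IC50 by nonlinear regression; ratio IC50 over broth microdilution MIC against NRS70.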

Staphylococcus aureus [3] = assay: Antibacterial activity against Staphylococcus aureus ATCC 29213 measured after 16 to 20 hrs in presence of bovine serum albumin by microdilution method; assay type: functional
How it was run: (§1)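 S. aureus ATCC29213 MIC was run by CLSI microdilution in cation-adjusted Mueller–Hinton broth plus 2% NaCl, with and without 0.5% bovine serum albumin. Compounds were two-fold serially diluted in triplicate, inoculum was 5 × 10^5 CFU/mL, and plates were incubated at 37 °C for 16–20 h. The endpoint was the lowest concentration with no visible growth.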

HeLa = assay: Cytotoxicity against human HeLa cells assessed as reduction in cell viability measured after 16 hrs by XTT assay; assay type: cell-based
How it was run: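 HeLa cells (ATCC CCL-2), run in triplicate. Viability was read by XTT, and IC50 was obtained by nonlinear regression.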

Staphylococcus aureus [4] = assay: Antibacterial activity against multi-drug resistant mecA-positive Staphylococcus aureus NRS119 measured after 16 to 20 hrs by microdilution method; assay type: functional
How it was run: (§2)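 CLSI broth microdilution; two-fold serial compound dilutions in triplicate in cation-adjusted Mueller–Hinton broth with 2% NaCl, inoculum 5 × 10^5 CFU/mL; 37 °C for 16–20 h; MIC = lowest concentration with no visible growth.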

Staphylococcus aureus [5] = assay: Antibacterial activity against Staphylococcus aureus ATCC 29213 measured after 16 to 20 hrs by microdilution method; assay type: functional
How it was run: (§3)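 CLSI broth microdilution: two-fold serial dilutions in triplicate in cation-adjusted Mueller–Hinton broth with 2% NaCl, inoculum 5 × 10^5 CFU/mL, incubated at 37 °C for 16–20 h. MIC is the lowest concentration preventing visible growth.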

[6] = Protein binding in human plasma at 10 uM measured after 6 hrs UV-UPLC based rapid equilibrium dialysis method; assay type: ADME, cell-free
How it was run: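 Rapid equilibrium dialysis: human plasma was cleared by centrifugation and spiked from a 1 mM DMSO stock to a final 10 μM, against 0.1 M PBS pH 7.4. Dialysis ran 6 h at 37 °C with orbital shaking. Buffer (free) and plasma (total) aliquots were mixed with internal standard in acetonitrile and measured by UPLC-UV at 285 nm. B% = (Cp−Cf)/Cp×100.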

Staphylococcus aureus [7] = assay: Antibacterial activity against multi-drug resistant mecA-positive Staphylococcus aureus ATCC 27660 measured after 16 to 20 hrs by microdilution method; assay type: functional; how it was run: as §2
Staphylococcus aureus [8] = assay: Antibacterial activity against multi-drug resistant mec-positive Staphylococcus aureus USA300 measured after 16 to 20 hrs by microdilution method; assay type: functional; how it was run: as §2
Staphylococcus aureus [9] = assay: Antibacterial activity against clindamycin/erythromycin/spectinomycin-resistant mec-positive Staphylococcus aureus NRS70 measured after 16 to 20 hrs by microdilution method; assay type: functional; how it was run: as §2
Staphylococcus aureus [10] = assay: Selectivity ratio of MIC for Staphylococcus aureus ATCC 29213 in presence of bovine serum albumin to MIC for Staphylococcus aureus ATCC 29213 in absence of bovine serum albumin; assay type: functional; how it was run: as §1
Enterococcus faecium = assay: Antibacterial activity against Enterococcus faecium NCTC 7171 measured after 16 to 20 hrs by microdilution method; assay type: functional; how it was run: as §3
[11] = Clearance in ICR mouse at 5 mg/kg, iv by UV-UPLC analysis; assay type: ADME, organism-based; details: in vivo
How it was run: (§4)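 Female ICR mice, 6–8 weeks old, 20–25 g. Each received 50 μL by tail-vein injection (5 or 10 mg/kg) of a filter-sterilized 2 or 4 mg/mL solution in 20% DMSO/10% Tween-80/70% water. Terminal blood was collected and plasma harvested by centrifugation. Plasma was precipitated with acetonitrile containing internal standard, and the supernatant was analyzed by C18 UPLC with UV detection at 285 nm.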

[12] = AUC (0 to last) in ICR mouse at 5 mg/kg, iv by UV-UPLC analysis; assay type: ADME, organism-based; set-up: dose 5 mg/kg, route intravenous, time 0 - last; details: in vivo; how it was run: as §4
[13] = Clearance in ICR mouse at 5 mg/kg, iv by UV-UPLC analysis relative to hepatic blood flow; assay type: ADME, organism-based; details: in vivo; how it was run: as §4

SMILES	solubility [1]	selectivity ratio [2]	MIC (Staphylococcus aureus [3]) [µg/mL]	IC50 (HeLa) [µg/mL]	MIC (Staphylococcus aureus [4]) [µg/mL]	MIC (Staphylococcus aureus [5]) [µg/mL]	PPB [6] [%]	MIC (Staphylococcus aureus [7]) [µg/mL]	MIC (Staphylococcus aureus [8]) [µg/mL]	MIC (Staphylococcus aureus [9]) [µg/mL]	selectivity ratio (Staphylococcus aureus [10])	MIC (Enterococcus faecium) [µg/mL]	clearance [11] [mL/min/kg]	AUC(0-t) [12] [ng·h/mL]	CL [13] [%]
N#Cc1ccc(/C=C/c2nc3ccccc3c(=O)n2-c2ccc[n+]([O-])c2)cc1	Insoluble	> 128	32	> 128	4 (≈ 10.9 µM)	2 (≈ 5.46 µM)	67.9	2 (≈ 5.46 µM)	1 (≈ 2.73 µM)	1 (≈ 2.73 µM)	–	–	–	–	–
N#Cc1ccc(/C=C/c2nc3ccccc3c(=O)n2-c2cccc(C(=O)O)c2)s1	–	28	32	110 (≈ 275 µM)	4 (≈ 10 µM)	4 (≈ 10 µM)	99.2	4 (≈ 10 µM)	4 (≈ 10 µM)	4 (≈ 10 µM)	–	–	–	–	–
O=C(O)c1cccc(-n2c(/C=C/c3ccc(Cl)cc3)nc3ccccc3c2=O)c1	–	200	1	50 (≈ 124 µM)	0.125 (≈ 0.31 µM)	0.25 (≈ 0.621 µM)	> 99.9	0.25 (≈ 0.621 µM)	0.125 (≈ 0.31 µM)	0.25 (≈ 0.621 µM)	<=4	–	–	–	–
N#Cc1ccc(CSc2nc3ccccc3c(=O)n2-c2cccc(C(=O)O)c2)cc1	–	39	8	78 (≈ 189 µM)	–	2 (≈ 4.84 µM)	> 99.9	–	–	–	<=4	–	–	–	–
N#Cc1ccc(/C=C/c2nc3ccccc3c(=O)n2-c2cccc(NC(=O)CCc3cnc[nH]3)c2)cc1	–	–	–	–	–	8 (≈ 16.4 µM)	–	–	–	–	–	16 (≈ 32.9 µM)	–	–	–
N#Cc1ccc(/C=C/c2nc3ccccc3c(=O)n2-c2cccc(C(N)=O)c2)cc1	Insoluble	> 64	16	> 128	32 (≈ 81.5 µM)	2 (≈ 5.1 µM)	97.1	–	1 (≈ 2.55 µM)	–	–	–	–	–	–
N#Cc1ccc(/C=C/c2nc3ccccc3c(=O)n2-c2cccc(S(N)(=O)=O)c2)cc1	–	> 1070	0.5	> 64	0.125 (≈ 0.292 µM)	0.25 (≈ 0.583 µM)	97.1	0.06 (≈ 0.14 µM)	0.06 (≈ 0.14 µM)	0.06 (≈ 0.14 µM)	<=4	–	98	850	> 10
